Calb FLC: C. albicans growth inhibition with fluconazole, primary screen, CaCi-2 strain, Alamar Blue fluorescence; C. albicans CaCi-2 (fluconazole-resistant clinical isolate) + fluconazole, 48 h; growth inhibition, % (test concentration not listed); 0.57% of 300,000 active; AID 1979, 2009;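 active means growth inhibition above about 58% in most replicates, limit read from the data, passing the limit was not always enough; inconclusive means exactly half the replicates above a set limit; inactive means most replicates below a set limit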;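 further: all wells also contain fluconazole at 8 µg/ml as a sub-toxic cotreatment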
T cruzi repl: inhibitors of intracellular T. cruzi growth, primary screen, luminescence, NIH3T3 host cells. AID 1885, 2009. T. cruzi beta-gal in NIH3T3, 90 h. 1.4% of 300,000 active. inhibition, % (no concentration beside the values);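 active means mean inhibition across valid replicates above about 55%, limit read from the data; inconclusive means mean below that limit but half or more replicates reach it; inactive means mean below it, under half of replicates reach it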;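 further: signal also drops with host cell toxicity which is not excluded here; higher percent means less beta-gal luminescence so fewer parasites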
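Assay system: NIH/3T3 host cells with β-galactosidase reporter T. cruzi; input: 5,000 host fibroblasts per well; compound: single 50 nL compound addition per well in DMSO; timing: ≥90 h infection period, 3 h prior cell attachment; measured by: GalScreen β-gal luminescence, detergent lysis, 60 min; evaluation: percent inhibition of parasite-derived β-gal signal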
Mdm2 MdmX PPI: inhibitors of human Mdm2-MdmX association, primary screen, cell-based, luminescence, split luciferase, SaOS-2, uHTS | 3% of 330,000 active | SaOS-2 split-luciferase Mdm2/MdmX complementation | inhibition, % at 8 µM;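 active means inhibition of at least 50% at 8 µM in the primary screen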
Target sequence (O15151 whole entry, looked up): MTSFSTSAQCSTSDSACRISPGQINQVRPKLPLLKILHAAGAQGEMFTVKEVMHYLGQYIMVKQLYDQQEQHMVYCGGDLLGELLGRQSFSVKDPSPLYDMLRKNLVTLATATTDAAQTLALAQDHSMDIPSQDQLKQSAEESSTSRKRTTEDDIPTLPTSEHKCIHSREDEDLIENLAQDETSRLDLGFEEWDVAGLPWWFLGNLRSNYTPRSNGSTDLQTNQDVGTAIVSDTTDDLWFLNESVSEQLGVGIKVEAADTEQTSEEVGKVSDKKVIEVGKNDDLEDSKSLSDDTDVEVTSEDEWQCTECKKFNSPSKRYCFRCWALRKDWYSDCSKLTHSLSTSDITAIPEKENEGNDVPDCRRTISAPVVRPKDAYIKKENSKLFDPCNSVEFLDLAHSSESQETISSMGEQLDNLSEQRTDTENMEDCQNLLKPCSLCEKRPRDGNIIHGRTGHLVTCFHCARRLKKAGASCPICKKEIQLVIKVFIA
Target sequence (Q00987 whole entry, looked up): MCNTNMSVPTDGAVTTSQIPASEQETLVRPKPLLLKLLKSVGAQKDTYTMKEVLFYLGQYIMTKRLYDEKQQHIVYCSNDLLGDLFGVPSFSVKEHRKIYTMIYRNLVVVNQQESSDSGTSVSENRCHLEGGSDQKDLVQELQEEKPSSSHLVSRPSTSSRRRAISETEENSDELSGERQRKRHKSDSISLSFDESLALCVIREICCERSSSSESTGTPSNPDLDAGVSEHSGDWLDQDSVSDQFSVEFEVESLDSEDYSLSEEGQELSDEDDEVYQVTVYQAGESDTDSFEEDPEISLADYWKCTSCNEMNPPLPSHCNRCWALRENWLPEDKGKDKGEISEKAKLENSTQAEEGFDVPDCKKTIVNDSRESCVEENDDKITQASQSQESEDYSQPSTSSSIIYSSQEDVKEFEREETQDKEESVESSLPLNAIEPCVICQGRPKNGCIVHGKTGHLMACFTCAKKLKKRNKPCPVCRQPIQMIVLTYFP
NLRP3 yeast inh: NALP3 inflammasome inhibitors in reconstituted yeast, primary screen, luminescence, uHTS | Yeast reconstituted NLRP3/ASC/caspase-1, beta-gal luminescence, 24 h | inhibition, % at 10 µM | 0.39% of 330,000 active | AID 2825, 2010;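 active means inhibition of 50% or more; inactive means inhibition below 50%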
Beta cell apopt: inhibitors of cytokine-induced beta cell apoptosis, primary screen, luminescence. INS-1E cytokine-induced death, ATP luminescence, 48 h; percent of positive-control rescue, neutral wells zero. AID 435005, 2010. 0.8% of 300,000 active. protection from apoptosis, % (test concentration not listed);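 active means Every replicate reaches about 75%, or at least half do and their mean reaches it too, limit read from the data; inconclusive means At least half of replicates reach the limit but their mean does not; inactive means Under half of replicates reach the limit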;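 further: higher means more ATP so stronger rescue from cytokine killing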
CSC inhib: cancer stem cell viability inhibitors, primary screen, luminescence. AID 2717, 2010. inhibition, % at 7.5 µM. cancer stem cell-like cells viability. 1.1% of 300,000 active; in the data active means inhibition above about 75%; inconclusive means no clear call, values can overlap the other calls; tested in HMLE shEcad cells
Mdm2-MdmX conf: Mdm2-MdmX complex disruptors, retested hits, confirmation, luminescence, single concentration. Mdm2-MdmX binding, luminescent assay. 55% of 10,000 active. inhibition, % at 8 µM. shares compounds with Mdm2 MdmX PPI; in the data active means inhibition above about 40%
Full FLuc ctr: full-length luciferase signal inhibition, confirmation, counter-screen for Mdm2/MdmX interaction inhibitor project, cell-based, single concentration, SaOS-2 | inhibition, % at 8 µM | SaOS-2 full-length luciferase counterscreen, luminescence | shares compounds with Mdm2 MdmX PPI | 77% of 6,200 active;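 active means mean inhibition at 8 µM reaching about 37%, which flags the compound as non-specific, limit read from the data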;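 further: p53-null SaOS-2 cells with luciferase driven by a doxycycline-inducible promoter; compound on cells about two nights before reading with doxycycline added after day one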
Hits are given with their value; - = inactive; ? = inconclusive; . = no result given. A selection: hits, their analogues and other compounds. The true share with any hit is near 5.3%.

SMILES | Calb FLC | T cruzi repl | Mdm2 MdmX PPI | NLRP3 yeast inh | Beta cell apopt | CSC inhib | Mdm2-MdmX conf | Full FLuc ctr
COc1ccccc1-c1cc(C(=O)N/N=C/c2sccc2C)c2ccccc2n1 | - | - | - | - | - | - | . | .
Cc1cccc(C(=O)NCC(=O)N(C)CC(=O)Nc2ccc(N3CCOCC3)cc2)c1 | - | - | - | - | - | - | . | .
Cc1cc(C)c(NC(=O)CSCc2nc3sc(C)c(C)c3c(=O)[nH]2)c(Cl)c1 | . | . | - | - | - | . | . | .
COc1ccc(NC(=O)CN(C)C(=O)CCc2ccccc2)cc1 | - | - | - | - | - | - | . | .
CC1CCCC(NCC(O)COC(c2ccc(F)cc2)c2ccc(F)cc2)C1C (centres undefined) | - | - | 97.8 | - | - | 79.8 | 77.5 | 48.8
O=C(Nc1ncccn1)c1ccc([N+](=O)[O-])o1 | - | - | - | - | - | - | . | .
CCc1nn(CC(=O)NCCCc2ccccc2)c(=O)c2cc3cc(F)ccc3n12 | - | - | 56 | - | - | - | - | .
CC(C)N(Cc1ccccc1)C(=O)c1cccs1 | - | - | - | - | . | . | . | .
Cc1[nH]nc2c1C(=O)CCC2 | - | - | - | - | - | - | . | .
CCNc1nc(NC(C)C)nc(Oc2ccc(OCCOc3ccccc3)nn2)n1 | - | - | 51 | - | - | - | - | .
O=C(c1ccc(Nc2cccc(C(F)(F)F)c2)nc1)N1CCCC1 | - | - | - | - | - | - | . | .
CCOC(=O)c1c(NC(=O)CN2C(=O)NC(C)(c3ccccc3)C2=O)sc(C)c1C (centres undefined) | - | - | 71 | - | - | - | 58 | 45
COc1ccccc1/C=C/C(=O)OCC(=O)Nc1ccc(Cl)cn1 | - | - | 55.1 | - | - | - | 51.4 | 59.9
Nc1nsc2ccccc12 | 87.1 | ? | 61.2 | - | - | - | - | .
CC[C@]12c3[nH]c4cc(CCC(=O)N(C)C)ccc4c3CCN1C(=O)[C@@H](CC(=O)NC/C=C(\C)CCC=C(C)C)C[C@@H]2C(=O)N1CCN(C(=O)C2CC2)CC1 | . | . | - | . | . | . | . | .
CCCN1C=CC(=C2C(=O)c3ccccc3C2=O)C=C1 | - | - | 88 | - | - | - | 94 | 55
Cc1cccc(-c2nnn(Cc3nnc(NC(=O)c4ccccc4)s3)n2)c1 | - | - | 71 | - | - | - | - | .
CC[n+]1c(C=C2C=C(C)OC(C)=C2)sc2ccccc21 | 108.4 | 72.7 | 75.4 | - | . | . | 70.0 | 55.6
CC1(C)Cc2c(cnn2-c2ccc(F)cc2)C(NC(=O)C2CCC2)C1 (centres undefined) | - | - | - | - | - | - | . | .
O=S(=O)(c1ccccc1)c1nc(NCc2ccccc2)sc1Cl | - | - | - | - | - | - | . | .
Cc1ccc(-n2c3c(cc(C(=O)NCCCN4CCOCC4)c2=O)C(=O)CC(C)(C)C3)cc1 | - | - | - | - | - | - | . | .
NC1=NC[C@H](Cc2ccc(O)cc2)N1CCCCC1CCCCC1 | - | 60 | 50 | - | 102 | - | - | .
CCN1CCN(c2cc(C)c3cc(NC(=S)N4CCN(c5ccccc5F)CC4)ccc3n2)CC1 | - | - | 80 | - | - | - | 45 | 60
COc1cc(OC)cc(-c2sc3ccc(OC)cc3c2C#CC(C)(C)O)c1 | . | . | - | - | - | - | . | .
Cc1ccc2c(c1)c1c(n2CC(O)CNC2CCCCC2)CCCC1 (centres undefined) | - | - | 100 | - | - | 77 | 46 | 51
SMILES | Calb FLC | T cruzi repl | Mdm2 MdmX PPI | NLRP3 yeast inh | Beta cell apopt | CSC inhib | Mdm2-MdmX conf | Full FLuc ctr
Cc1cc(C)c(C)c(S(=O)(=O)N2CCC(C(=O)NNC(=O)c3ccccc3O)CC2)c1C | ? | - | 67 | - | - | - | 66 | 45
Cc1ccc2nc(-c3ccc4c(c3)OCCO4)cn2c1 | - | - | 94.4 | - | - | - | 97.5 | 55.3
Cc1cc(C)c(NC(=O)CCCN2CCN(C)CC2)c(C)c1 | - | - | - | - | - | - | . | .
O=C(Cc1ccc(Cl)cc1)Nc1ccc2oc(-c3ccncc3)nc2c1 | - | - | 55 | - | - | - | - | .
COC(=O)c1ccccc1S(=O)(=O)NNC(=O)Nc1ccccc1 | - | - | 68.9 | - | - | - | 49.5 | 74.7
CC(=O)c1c(C)[nH]c(C(=O)Nc2ccc(C)cn2)c1C | - | - | 53 | - | - | - | 48 | 74
Cc1nn(CC(=O)Nc2ccc3c(c2)oc2ccccc23)c(=O)c2ccccc12 | - | - | 77.1 | - | - | . | - | .
CC(N=C(NS(=O)(=O)c1ccc(Cl)cc1)c1ccccc1)C(=O)O (centres undefined) | - | - | - | - | - | - | . | .
O=C(Oc1c(-c2ccccc2)c(=O)n2c3c(cccc13)CC2)c1ccc(F)cc1 | - | - | 54.5 | - | - | - | - | .
Cn1c(/C=C/c2ccc(Br)cc2)c([N+](=O)[O-])c(=O)n(C)c1=O | - | - | 84.3 | - | - | - | 52.2 | -
CC(Sc1ncnc2sc(-c3ccccc3)cc12)C(=O)NCC1CCCO1 (centres undefined) | - | - | 67 | - | - | - | 59 | 91
COc1ccc([N+](=O)[O-])cc1NCc1ccccc1 | - | - | 70.4 | - | - | - | - | 98.2
Cn1nnnc1Sc1ncnc2scc(-c3cccc(Br)c3)c12 | . | . | 96 | - | - | 89 | 100 | 49
COc1ccc(OCC(O)Cn2c(=N)n(Cc3ccccc3)c3ccccc32)cc1 (centres undefined) | ? | - | 54 | - | - | - | 43 | 65
Cc1ccc(-c2nn(CC(=O)NCc3cc(-c4nn(C)c(=O)c5ccccc45)ccc3C)c(=O)c3ccccc23)cc1 | - | - | 96.9 | - | - | - | - | .
CN(CCO)c1nc(N)c2c(N)nc3c(c2c1C#N)CC(=O)N3Cc1cccs1 | - | - | - | - | - | - | . | .
Cc1ccc2nc(-c3ccc(NS(C)(=O)=O)cc3)cc(-c3ccccc3)c2c1 | - | . | - | - | - | - | . | .
COc1cc(/C=C/C(=O)OCC(=O)c2ccc(S(=O)(=O)N3CCCCC3)cc2)cc(OC)c1OC | . | . | 56.0 | - | . | . | - | .
CC[C@]12c3[nH]c4cc(-c5ccco5)ccc4c3CCN1C(=O)[C@@H](CC(=O)NC/C=C(\C)CCC=C(C)C)C[C@@H]2C(=O)N1CCN(C(=O)c2ccco2)CC1 | . | . | 56 | . | . | . | - | .
COCc1cc(=O)[nH]c(Nc2nc3ccccc3o2)n1 | - | - | - | - | - | - | . | .
Cc1ccc(NC(=O)c2nc[nH]c2C(=O)NCCCCNC(=O)c2[nH]cnc2C(=O)Nc2ccc(C)cc2)cc1 | . | . | 79.6 | - | - | . | - | .
